Results reported in ChEMBL document CHEMBL1149898, “A biaryl xanthone derivative having axial chirality from Penicillium vinaceum” (J Nat Prod, 2008).
≈ marks a conversion by molar mass, not a printed value. Calls of active or inactive are those of the source. The rule behind the calls is not given here.

Tests used:
Saccharomyces cerevisiae = assay: Antifungal activity against Saccharomyces cerevisiae after 18 to 24 hrs by disk diffusion test; type: functional, organism-based
In short: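 Diluted yeast inoculum was spread on 90 mm agar plates supplemented with 2% glucose and dried for 5–15 min. Disks loaded with 10, 50, 100 and 200 µg of compound were placed on top. Plates were incubated 18–24 h at 28 °C, then inhibition zone diameters were measured.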

Escherichia coli = assay: Antibacterial activity against Escherichia coli by disk diffusion test; type: functional, organism-based
In short: (§1)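 Bacterial suspensions were grown 2–5 h to a suitable OD, diluted with water and swabbed evenly over agar. After the inoculum dried, disks carrying 10, 50, 100 and 200 µg of compound were applied. Plates were incubated overnight, and zone diameters around the disks were measured.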

Bacillus subtilis = assay: Antibacterial activity against Bacillus subtilis by disk diffusion test; type: functional, organism-based; in short: as §1
Staphylococcus aureus = assay: Antibacterial activity against Staphylococcus aureus by disk diffusion test; type: functional, organism-based; in short: as §1
Paracentrotus lividus = assay: Inhibition of sea urchin egg fertilization by sea urchin sperm assessed as inhibition of divided eggs by light microscopy; type: functional, organism-based
In short: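 Eggs were rinsed, filtered and diluted in artificial seawater to 2000 eggs/mL. "Dry" sperm was diluted 1:50 in ASW, and 10 µL was added per 1 mL eggs at 20 °C. Compounds were in DMSO at 50 µg/mL, with DMSO-only controls. Eggs were cultured at room temperature with gentle agitation, and percent divided eggs was scored by light microscopy 30 min post-fertilization.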

[1] = tested on: Agrobacterium tumefaciens; assay: Antitumor activity against Agrobacterium tumefaciens-induced 10 ppm crown gall tumor in potato tubers at […] after 21 days by crown gall tumor potato disk test; type: functional
In short: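 Potato tubers were surface-sterilized in 1% NaOCl for 20 min and cut into 5 mm disks, 10 per 2% agar plate. A 48 h Agrobacterium tumefaciens culture, mixed with compound in DMSO at 10 or 100 µg/mL, was applied to each disk. Plates were kept at 28 °C for 21 days. Tumors per disk were counted; % inhibition = 100 − (mean tumors sample/mean control)×100.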

IC50 (Paracentrotus lividus) | SMILES | Activity (Saccharomyces cerevisiae) | Activity (Escherichia coli) | Activity (Bacillus subtilis) | Activity (Staphylococcus aureus) | inhibition (INH) [1]
0.12 µg/mL (≈ 0.208 µM) | CC(=O)c1cc2c(=O)c3c(C(=O)O)c(O)c(O)cc3oc2c(C(C)=O)c1-c1coc2cc(O)c(O)c(C(=O)O)c2c1=O [VINAXANTHONE] | inactive | inactive | inactive | inactive | 67%
0.05 µg/mL (≈ 0.0824 µM) | COc1oc2cc(O)c(O)c(C(=O)O)c2c(=O)c1-c1c(C(C)=O)cc2c(=O)c3c(C(=O)O)c(O)c(O)cc3oc2c1C(C)=O | inactive | inactive | inactive | inactive | 72%
0.71 µg/mL (≈ 1.23 µM) | CC(=O)c1cc2c(=O)c3c(C(=O)O)c(O)c(O)cc3oc2c(C(C)=O)c1C1COc2cc(O)c(O)c(C(=O)O)c2C1=O (stereo not drawn) | inactive | inactive | inactive | inactive | 12%
